# Compound activity deposited in PubChem by several laboratories.
# In the library only some 2.8% were active in any assay of this set; here they are far more common.
# NPY-Y1 antag: NPY-Y1 receptor antagonists, primary screen, cell-based. HEK293-CNG Y1 cells, membrane potential fluorescence; NPY at EC95, then isoproterenol. Neuropeptide Y receptor type 1 (Homo sapiens), P25929. AID 1040, 2008. inhibition, % at 3.6 µM. hit rate 1% among 200,000;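 active = inhibition above the campaign mean inhibition of all tested compounds plus 3 SD, cut at about 20% in these data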
#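 Assay system: HEK293 Y1/CNG channel cell line; Doses: single compound dose of 3.6 µM, 0.4% DMSO; Timing: dye 3 h, compound 60 min room temperature, stimulation 45 min; Technique: Membrane-potential fluorescent dye readout; Measure: % inhibition of NPY effect.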
# NPY1 pot ag: NPY-Y1 receptor potentiators or agonists, primary screen, cell-based; Neuropeptide Y receptor type 1 (Homo sapiens), P25929; NPY-Y1 expressing cells, potentiator/agonist activation; activation, % at 3.6 µM; hit rate 0.37% among 220,000; AID 1304, 2008; in the data active = activation above about 33%, passing the limit was not always enough;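 note: cells stimulated with NPY at EC10 then isoproterenol at EC100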
# NPY2 pot ag: NPY-Y2 potentiators or agonists, primary screen, cell-based; activation, % at 3.6 µM; Neuropeptide Y receptor type 2 (Homo sapiens), P49146; cells expressing NPY-Y2, potentiator/agonist read-out; hit rate 0.45% among 220,000; in the data active = activation above about 27%;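 note: cells stimulated with NPY near EC25 plus isoproterenol at EC100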
# NPY-Y2 antag: NPY-Y2 receptor antagonists, primary screen, cell-based | Neuropeptide Y receptor type 2 (Homo sapiens), P49146 | NPY-Y2 expressing cells, antagonist mode | inhibition, % at 2.7 µM | hit rate 0.99% among 140,000 | AID 793, 2007; in the data active = inhibition above about 17%
# Measles CPE: compounds protecting cells from measles virus cytopathic effect, primary screen, measles RdRp inhibitor project, single point, MLSMR library, absorbance; hit rate 1.5% among 140,000; protection (pct of control), % at 4 µM; Measles virus-infected cells, CPE protection; in the data active = protection mostly above about 24%, no sharp cut-off; inactive = mostly below about 26%
# MDM2 E3 inh: MDM2-luciferase reporter signal enhancers, primary screen, MDM2 E3 ligase inhibitor project, cell-based, luminescence, 1536-well; E3 ubiquitin-protein ligase Mdm2 (Homo sapiens), Q00987; cell-based MDM2 ubiquitination luciferase reporter, 2 h; 0 = plate control, 100 = twice control, blank-subtracted; signal enhancement, % at 5 µM; hit rate 0.11% among 210,000; AID 1230, 2008;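 active = signal enhancement of 30% or more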;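 note: luminescence tracks abundance of the self-degrading MDM2-luciferase fusion protein; higher signal means inhibition of MDM2 E3 ligase activity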
# Target sequence (Q00987 whole entry, looked up, the tested form may be a part): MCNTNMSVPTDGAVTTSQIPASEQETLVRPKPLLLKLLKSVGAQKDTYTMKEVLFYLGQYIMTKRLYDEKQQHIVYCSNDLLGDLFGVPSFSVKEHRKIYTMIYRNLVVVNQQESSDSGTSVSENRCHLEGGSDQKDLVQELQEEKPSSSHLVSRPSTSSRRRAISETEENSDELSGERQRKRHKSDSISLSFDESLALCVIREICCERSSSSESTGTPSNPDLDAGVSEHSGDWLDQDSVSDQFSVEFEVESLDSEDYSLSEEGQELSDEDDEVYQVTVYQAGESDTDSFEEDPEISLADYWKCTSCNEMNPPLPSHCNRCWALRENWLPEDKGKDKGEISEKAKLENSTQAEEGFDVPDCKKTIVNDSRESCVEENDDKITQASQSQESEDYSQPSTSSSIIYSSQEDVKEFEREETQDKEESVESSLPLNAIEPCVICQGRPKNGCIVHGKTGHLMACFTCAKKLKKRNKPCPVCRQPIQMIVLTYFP
#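 test system = mammalian cells stably expressing self-ubiquitinating, self-degrading MDM2 E3–luciferase fusion | quantity = 2000 cells/well | incubation = cell settling 4 h, compound treatment 2 h, both 37 °C | signal = luminescence with SteadyLite reagent, 15 min at room temperature | evaluation = % enhancement relative to plate controls after blank subtraction | benchmarks = plate controls and plate blanks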
# Numbers stand for hits; – = inactive; · = no result given.
SMILES,NPY-Y1 antag,NPY1 pot ag,NPY2 pot ag,NPY-Y2 antag,Measles CPE,MDM2 E3 inh
CN1CCN(c2nc3c(c(=O)[nH]c(=O)n3C)n2CC(N)=O)CC1,–,–,–,–,28.6,–
CCCC(=O)Nc1ccc2oc(-c3ccncc3)nc2c1,–,–,–,–,37,–
Cc1cccc2sc(NC(=O)Cn3cccc3)nc12,–,–,–,–,77,–
Cc1ccc(C(=O)NNC(=O)CCC(=O)Nc2cccc(Cl)c2C)cc1,–,–,–,–,–,–
COc1ccc(OCC(O)Cn2c(=N)n(CCN3CCCCC3)c3ccccc32)cc1 (stereo unspecified),34.0,–,–,19.4,–,–
COc1ccc(N2CCN(CCCn3c(=S)[nH]c4ncccc4c3=O)CC2)cc1,–,–,–,–,25,–
COc1ccc(N=c2oc3cc(O)ccc3cc2C(=O)NCC2CCCO2)c(OC)c1 (stereo unspecified),30,–,–,31,–,–
COc1ccc(NS(=O)(=O)c2cccc(C(=O)NNC(=O)c3cc(C)oc3C)c2)cc1,–,–,–,–,–,–
O=c1[nH]c2ccc(Br)cc2c(-c2ccccc2)c1N1CCOCC1,–,–,–,–,56,–
COc1ccc(CNc2nc(SCC(=O)NCc3ccco3)nc3ccccc23)cc1,30,–,–,50,–,–
O=C(COc1ccccc1)N1CCN(c2ccccc2)CC1,–,–,–,–,–,–
O=C(CN1CCOCC1)N/N=C/c1ccc(-c2cccc(Cl)c2Cl)o1,·,–,–,·,·,–
COC(=O)C(Cc1ccc(O)cc1)NC(=O)C12CC3CC(CC(C3)C1)C2 (stereo unspecified),–,51,63,·,·,–
N#Cc1nc(-c2ccc(Cl)cc2)oc1NCc1ccco1,–,–,–,–,–,–
O=C(NC1CCCCC1)C(c1cccnc1)N(C(=O)c1ccc(Cl)nc1)C1CCCCC1 (stereo unspecified),–,–,–,·,·,46
O=C(CSc1nnc(-c2cccs2)n1CC1CCCO1)N1CCCC1 (stereo unspecified),–,–,–,·,·,–
Cc1ccc(-c2nc(NC(=O)c3cc(C(C)(C)C)nn3C)sc2C)cc1Cl,·,–,–,·,·,–
O=C(c1ccc(-c2cc(Cl)ccc2Cl)o1)N1CCOCC1,20,–,–,·,·,–
O=C1COc2ccc(N3C(=O)C=CC3=O)cc2N1,–,–,–,·,·,–
CCOc1ccc(N(CC(=O)N/N=C/c2ccc(OC(C)C)cc2)S(C)(=O)=O)cc1,–,–,–,–,–,–
CC(=O)Nc1cc(ON=C(C)C)cc([N+](=O)[O-])c1,–,–,–,–,46.6,–
Cc1[nH]c2ccccc2c1SCC(=O)O,–,–,–,–,–,–
CC(NC(=O)c1ccccc1)C(=O)N/N=C/c1cccc([N+](=O)[O-])c1 (stereo unspecified),–,–,–,·,·,–
CCOC(=O)c1cnc(-n2nc(C)cc2C)nc1NC1CCCCC1,31,–,–,20,–,–
Cc1ccc(-c2nc(N)sc2CC(=O)OCC(=O)NC2CCCC(C)C2C)cc1 (stereo unspecified),–,–,–,–,26,–
SMILES,NPY-Y1 antag,NPY1 pot ag,NPY2 pot ag,NPY-Y2 antag,Measles CPE,MDM2 E3 inh
C/C(=N\OCC(=O)NC12CC3CC(CC(C3)C1)C2)c1cc2ccccc2o1,–,–,–,–,19,–
COc1ccc(-c2cc(-c3ccccc3)c(C#N)c(S(C)=O)n2)cc1 (stereo unspecified),–,72,76,–,–,–
[O-]/[N+](=C/c1cccnc1)c1ccc(Br)cc1,–,–,–,–,–,–
COc1ccc(/C=C/c2cc(C(F)(F)F)on2)cc1,·,–,–,·,·,–
Cc1cccc(-c2noc(-c3ccccc3C(=O)NCC3CCCO3)n2)c1 (stereo unspecified),–,–,–,–,–,–
O=[N+]([O-])C1=CC=C2C(=NC3(CCCCC3)N2O)C1=NCCc1ccccc1,–,–,–,·,·,30.7
CCOC(=O)C1=C(CC)OC(N)=C(C#N)C1c1ccc(NC(C)=O)cc1 (stereo unspecified),–,–,–,–,30.5,–
CC(C)Nc1ccc(Nc2ccnc3cc4ccccc4cc23)cc1,·,81,75,·,·,–
COc1ccc(-c2csc(/N=C/N(C)C)n2)cc1OC,–,–,–,·,·,–
Cc1ccnc(NC(=O)CCC2COc3ccccc3O2)c1 (stereo unspecified),–,–,–,–,41,–
Cc1ccccc1OCC(=O)Nc1ccccc1N1CCC(C)CC1,–,–,–,·,·,–
COc1cc(-c2nc3ccccn3c2/N=C/c2cc(OC)c(O)cc2Cl)ccc1O,–,–,–,·,·,–
Fc1ccc(C(c2nnnn2C2CCCC2)N2CCc3ccccc32)cc1 (stereo unspecified),–,–,–,–,–,–
N#CC1=C(N)Oc2n[nH]c(-c3ccccc3)c2C1c1ccsc1 (stereo unspecified),36.3,–,–,–,–,–
CC1=NN(c2ccccc2)C(=O)/C1=C/c1cn(C)c2ccccc12,·,–,–,·,·,–
OC(CON=C1c2ccccc2-c2ccccc21)CN1CCNCC1 (stereo unspecified),–,–,–,·,·,–
CC(=O)c1sc(NC(=O)C2(F)C(F)(F)C(F)(F)C(F)(F)C(F)(F)C2(F)F)nc1C,–,56.0,53.8,–,–,–
CCCCCCCCCn1c2c(c(=N)c3c1CCC3)CCC2,90.4,–,–,37.2,–,–
Cc1ccc(Cl)cc1NC(=O)Cn1cccc1,–,–,–,–,70,–
Cc1cc(Oc2ccc(Cl)cc2)nc(-c2ccccc2O)n1,–,–,–,–,30.9,–
CCOC(=O)c1ccc(NC(=O)Cn2cccc2)cc1,–,–,–,–,–,·
COc1ccc(CCNC(=O)NC2CCCCC2)cc1,–,–,–,–,–,–
O=C1CCN(c2ccc([N+](=O)[O-])cc2F)CC1,–,–,–,·,·,–
CC(C)C(NC(=O)c1ccc(C(C)(C)C)cc1)C(=O)Nc1cccc(S(N)(=O)=O)c1 (stereo unspecified),–,42.6,36.8,·,·,–
CCC(C)(C)n1nnnc1C(c1ccc(C)cc1)N1CCN(Cc2cccnc2)CC1 (stereo unspecified),–,–,–,–,–,–
COc1cccc(/C=N/N2CCN(c3ccccc3OC)CC2)c1,–,–,–,–,49,–
CCOC(=O)C1=C(C)OC(N)=C(C#N)C1c1cc2c(cc1[N+](=O)[O-])OCO2 (stereo unspecified),–,–,–,·,·,–
